Screening results from PubChem BioAssay.
This excerpt belongs to a sample that is enriched for hits.
UPR CHOP act = apoptotic UPR (CHOP) activation. hit rate 0.34% among 330,000. activation, % at 10 µM. CHO-CHOP luciferase reporter, luminescence; percent of tunicamycin response over DMSO baseline;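 active = at 10 µM dose, activation of 40% or more, normalized to positive control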;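 also: 100% = tunicamycin at 10 µg/mL and 0% = DMSO alone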
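Test system: CHO-CHOP cells, stable luciferase reporter of PERK-eIF2a-CHOP signalling | Quantity: 500 CHO-CHOP cells per well | Buffer or medium: F12 plus 10% serum | Compound dosing: 10 µM single point, 0.5% DMSO | Schedule: 6 h compound treatment, 37 °C | Signal: Luciferase luminescence | Control set: Tunicamycin high control, DMSO low control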
CHOP inh = inhibitors of CHOP induction in ER stress response; CHO-K1 CHOP-promoter luciferase, tunicamycin-induced, 15-18 h; inhibition, % at 10 µM; hit rate 3.8% among 220,000; AID 2732;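 active = compounds that reduced the stress-induced luciferase reporter signal by more than about 70% of percent inhibition, limit read from the data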;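 also: 0% = tunicamycin plus vehicle and 100% = wells without tunicamycin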
T cruzi inh = T. cruzi replication inhibition. T. cruzi beta-gal in NIH3T3, luminescence, 90 h. inhibition, % (test concentration not listed). hit rate 1.4% among 300,000. AID 1885;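 active = mean inhibition across valid replicates above about 55%, limit read from the data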;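 also: signal also drops with host cell toxicity which is not excluded here; 0% = plate median of DMSO wells and 100% = zero luminescence signal; higher percent means less beta-gal luminescence so fewer parasites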
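compound dosing = single 50 nL compound addition per well in DMSO | material = NIH/3T3 host cells with β-galactosidase reporter T. cruzi | input = 5,000 host fibroblasts per well | timing = ≥90 h infection period, 3 h prior cell attachment | read-out basis = percent inhibition of parasite-derived β-gal signal | detection = GalScreen β-gal luminescence, detergent lysis, 60 min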
L major viab = reduces viability of Leishmania major promastigotes. resazurin fluorescence viability. inhibition, % at 10 µM. hit rate 9% among 200,000; in the data active = inhibition above about 50%;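 also: promastigotes grown with compound for 44 hours at 28 °C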
Dynein transport = blocks dynein driven cargo transport along microtubules. z-score, hits read low. hit rate 0.47% among 220,000. 3617.4 mouse cells, GR-EGFP nuclear translocation imaging; test concentration mostly 20 µM; stimulated with dexamethasone, 1 µM; active compounds read low;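 active = plate z-score of nuclear minus cytoplasmic receptor signal below a set negative limit, without overly bright fluorescence or cell loss, cut at about -3.5 in these data, passing the limit was not always enough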;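 also: z-score of nuclear minus cytoplasmic ring GR-EGFP intensity difference per well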
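Schedule: 48 h induction, then 1 h compound, then 30 min agonist, 37 °C. Buffer or medium: tetracycline-free induction medium containing charcoal-stripped FBS. Reagent: 1.0 µM final dexamethasone stimulus. Evaluation: nuclear versus cytoplasmic GR-EGFP signal, averaged per well. Signal: high-content fluorescence imaging after fixation.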
UPR XBP1 act = activators of adaptive arm of unfolded protein response (XBP1); CHO-XBP1 luciferase reporter, IRE1-XBP1 UPR activation, luminescence; percent of tunicamycin response, DMSO as zero; activation, % at 20 µM; hit rate 0.33% among 330,000;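 active = versus positive control, 20 µM dose yields 30% or more activation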;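 also: 100% = tunicamycin at 10 µg/mL and 0% = DMSO only wells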
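Material – CHO cell line with stable XBP1 luciferase reporter · Buffer or medium – F12 plus 10% FBS · Compound – single point, 20 µM final compound, 1% DMSO · Schedule – 16-18 h cell attachment at 37 °C, then 6 h compound exposure · Signal – Steady-Glo luminescence read · Benchmarks – high control tunicamycin 10 µg/mL final, low control DMSO vehicle only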
The depositor's hits bear a star; . = not tested or not shown.

SMILES	UPR CHOP act	CHOP inh	T cruzi inh	L major viab	Dynein transport	UPR XBP1 act
CC(C)C1C(c2ccccc2)N(C)C(c2ccccc2)CC1(O)c1ccccc1 (configuration not stated)	0.8	73.1*	58.0*	39.6	-0.965	1.9
Cc1ccc(NC(=O)c2ccco2)c(NC(=O)c2cccs2)c1	-2.3	14.8	-4.7	72.3*	0.72	-1.2
CCOc1cc(CNCc2cccs2)cc(Br)c1OC	-2.3	29.6	9.5	3.2	-0.371	-3.4
O=C(NCc1cccnc1)/C(=C/c1ccc(-c2cccc(C(F)(F)F)c2)o1)NC(=O)c1ccccc1	4.9	38.2	34.8	84.1*	-0.628	3.1
COc1ccc(-c2cc(=Nc3c(C)n(C)n(-c4ccccc4)c3=O)c3ccccc3o2)cc1	0.8	12.8	-5.0	38.4	-0.0113	2.6
COC(=O)c1cn(-c2ccccc2)nc1-c1ccc(OC)cc1	1.8	38.2	-19.7	25.8	-0.299	4.9
S=C(Nc1ccc(-c2nc3ccccc3[nH]2)cc1)Nc1cccnc1	5.6	.	-14.3	.	.	4.8
O=C(CSc1ccc([N+](=O)[O-])cn1)Nc1cc(C(F)(F)F)ccc1N1CCOCC1	-0.2	.	24.9	.	.	-2.3
CCCCCC1CC(CC(=O)Nc2ccc([N+](=O)[O-])cc2)OC1=O (configuration not stated)	2.1	90.8*	6.6	.	-0.659	0.3
C/C(=N\N(Cc1ccccc1)c1ccccc1)c1cccnc1	1.5	24.8	62.3*	16.8	-0.026	-0.6
CCOC(=O)c1ccc([N+](=O)[O-])c(CS(=O)(=O)c2ccc(Cl)cc2)c1	0.8	.	34.5	.	.	-4.0
COC(=O)c1cc(C(=O)OCC(=O)NC(=O)c2ccccc2)cc([N+](=O)[O-])c1	1.3	.	6.2	.	.	-3.4
O=C(O)c1nccnc1C(=O)Nc1ccc(Cl)cn1	0.3	.	2.9	.	.	-1.7
OCCCNc1ncnc2scc(-c3ccc(Cl)cc3)c12	-1.4	.	-7.4	.	.	3.3
O=C1C2C3C=CC(C3=C3CCCCC3)C2C(=O)N1Cc1ccccc1 (configuration not stated)	0.8	86.2*	16.8	4.7	-0.806	-3.0
COc1ccccc1N(C)S(=O)(=O)c1ccc(C(=O)OCC(=O)N(C)c2ccccc2)cc1	1.0	23.8	-3.9	96.5*	-0.512	-0.4
Cc1ccccc1OCCNc1cc(N2CC(C)NC(C)C2)ccc1[N+](=O)[O-] (configuration not stated)	1.9	16.2	44.2	100.5*	0.26	5.4
CN(c1ccccc1)S(=O)(=O)c1cccc(C(=O)OCC(=O)Nc2ccc(C(N)=O)cc2)c1	-2.3	.	.	.	.	-2.6
Cc1cc(/C=C2\C(=N)N3C(SCc4ccccc4)=NSC3=NC2=O)c(C)n1Cc1ccccc1	1.0	87.6*	-12.7	-8.1	-0.253	-0.3
COc1ccc(OC)c(C(=O)CSc2nnc(-c3cccs3)n2C)c1	-1.5	-27.5	-0.5	-0.6	-0.452	-0.7
COc1ccc(CN=C2NC(=O)CC(C(=O)Nc3ccc([N+](=O)[O-])cc3C)S2)cc1 (configuration not stated)	.	18.8	.	86.0*	-0.275	.
Cn1c(SCC(=O)c2ccc3c(c2)Cc2ccccc2-3)nnc1-c1cccc(N)c1	-1.7	93.5*	1.0	33.0	-0.713	0.6
Cc1ccc(OCCSCc2nnc(NC(=O)Nc3cccc(Cl)c3)s2)cc1	3.3	82.8*	6.1	31.7	-0.541	7.1
N#C/C(=C\c1cccc([N+](=O)[O-])c1)c1nnc2n1CCCCC2	-1.1	14.0	-0.5	60.9*	-0.142	-3.1
COc1ccccc1Nc1nc2nonc2nc1N1CCCCC1C (configuration not stated)	-0.4	22.7	15.4	91.1*	-0.216	3.6
SMILES	UPR CHOP act	CHOP inh	T cruzi inh	L major viab	Dynein transport	UPR XBP1 act
O=[N+]([O-])c1cccc(-c2nc(NCc3ccccc3)c3ccccc3n2)c1	0.7	41.5	45.6	58.4*	-0.555	-0.5
Cc1cc(C(=O)CSc2nc3ccccc3c(=O)[nH]2)c(C)n1CC1CCCO1 (configuration not stated)	2.1	43.7	23.7	4.0	-1.11	0.9
Cc1ccc(C2CC(=O)NC(SCc3ccccc3)=C2C#N)cc1 (configuration not stated)	2.0	-16.9	9.7	61.4*	-0.248	1.8
CCn1c(SCC(=O)NC2CCCc3ccccc32)nnc1-c1cccs1 (configuration not stated)	1.1	23.2	1.9	56.5*	0.213	-2.3
CCN(CC)C(=O)CSc1nc2sc3c(c2c(=O)n1CCCOC)CCC3	-1.2	.	4.7	.	.	-0.2
COc1cc(/C=N/NC(=O)c2nnn(-c3nonc3N)c2C(C)C)ccc1OCc1ccccc1	8.0	.	22.4	.	.	0.9
O=C(Cn1nc(CNc2ccc(Cl)cc2)[n+]2c1CCCCC2)c1ccc(Br)cc1	2.1	-9.1	32.1	59.1*	1.44	0.0
O=C(Nc1nccs1)c1cc(-c2ccccc2)nc2ccccc12	1.9	27.6	11.8	89.8*	1.44	-0.8
O=C(O)/C=C/c1ccc(S(=O)(=O)NCc2ccco2)cc1	-2.4	-11.5	-16.6	7.8	-0.271	-3.9
CCCn1nnc(NC(=O)c2cccc(Cl)c2)n1	2.5	-12.1	-5.1	-3.9	-0.349	-1.8
O=C(O)CCC(=O)Nc1ccc(Sc2ccc([N+](=O)[O-])cc2)cc1	1.5	14.5	-12.3	50.5*	0.152	0.8
CS(=O)(=O)N1CCN(C2CCN(Cc3ccccc3)CC2)CC1	1.5	12.0	4.9	77.3*	-0.107	-1.1
CC1CN(C(=O)c2ccc(-c3cccc(C(F)(F)F)c3)o2)CC(C)O1 (configuration not stated)	-0.2	.	14.4	.	.	1.2
CN1CCCN(S(=O)(=O)c2cccc(Cl)c2Cl)CC1	-2.3	13.2	4.1	71.6*	0.112	-0.6
C=CCc1cccc(/C=N/NC(=O)CNc2ccccc2OC)c1O	-0.3	88.6*	65.1*	-9.9	-0.00663	0.5
Nc1nc(NCCCN2CCOCC2)nc(Nc2ccccc2F)c1[N+](=O)[O-]	-1.3	5.4	-1.8	.	-0.333	5.1
CC1CCCN(CCOCCSc2ccccc2)C1 (configuration not stated)	0.4	3.5	59.9*	97.5*	0.706	-2.6
NNc1nc(Nc2ccccc2)nc(N2CCCCC2)n1	-0.9	-1.0	-13.2	100.0*	-0.266	4.2
c1ccc(OCCCN2CCCC2)cc1	-1.1	-1.6	8.1	-0.3	-0.0672	-0.2
CCCc1c(CC)c(=N)c2ccccc2n1C	-0.4	2.6	71.7*	52.5*	0.298	-1.5
CCC(=O)NC(c1ccccc1)c1c(O)ccc2ccccc12 (configuration not stated)	0.1	.	1.6	.	.	-8.5
CCOC(=O)c1c(CC(C)C)csc1NC(=O)COC(=O)c1ccc(O)cc1	-2.1	.	.	.	.	-0.1
CN(C)CCCN(C(=O)c1ccc2c(c1)CCCC2)c1nc2ccc(F)cc2s1	3.4	36.4	40.1	73.5*	-0.193	1.5
